Values after ≈ are worked out from the molar mass of the structure shown.
How the values were obtained:
HEK293 = experiment: Cytotoxic activity against HEK293 cells after 24 hrs by MTT assay; assay type: cell-based; conditions: Homo sapiens, HEK293, 24 h
Summary of the method: (§1)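 Cells were seeded at 1 × 10^6 to 1 × 10^5 cells/well in FBS-rich medium with antibiotics, and compounds were added after 24 h. MTT (5 mg/ml stock in PBS pH 7.4) was then added, with 4 h in the dark in an incubator. Dye was removed (except for suspension K562), formazan was dissolved in DMSO with 10 min shaking, and A570 was read. Percent cytotoxicity was calculated relative to untreated control absorbance.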

[1] = Anticancer activity against human SH-SY5Y cells after 24 hrs by MTT assay; assay type: functional, cell-based
A498 = experiment: Anticancer activity against human A498 cells after 24 hrs by MTT assay; assay type: functional, cell-based; conditions: A498, 24 h; summary of the method: as §1
[2] = Inhibition of rat intestinal alpha-glucosidase using p-nitrophenyl-alpha-D-glucopyranoside substrate by spectrophotometry
Summary of the method: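 Crude enzyme was the centrifuged supernatant of sonicated rat intestinal acetone powder in normal saline (100:1 w/v). Samples from 5 mg/mL DMSO stocks were preincubated with enzyme for 5 min in 100 mM phosphate buffer pH 6.8. Then 5 mM p-nitrophenyl-α-D-glucopyranoside solution was added, and p-nitrophenol was read at 405 nm after 5 min. Substrate-free blanks and a DMSO control were included, in triplicate. IC50 was obtained by regression on mean inhibition.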

WRL68 = experiment: Anticancer activity against human WRL68 cells after 24 hrs by MTT assay; assay type: functional, cell-based; conditions: WRL68, 24 h; summary of the method: as §1
MCF7 = experiment: Anticancer activity against human MCF7 cells after 24 hrs by MTT assay; assay type: functional, cell-based; conditions: MCF7, 24 h; summary of the method: as §1
K562 = experiment: Anticancer activity against human K562 cells after 24 hrs by MTT assay; assay type: functional, cell-based; conditions: K562, 24 h; summary of the method: as §1
[3] = Anticancer activity against human MDA-MB cells after 24 hrs by MTT assay; assay type: functional, cell-based
HeLa = experiment: Anticancer activity against human HeLa cells after 24 hrs by MTT assay; assay type: functional, cell-based; summary of the method: as §1
NRK = experiment: Cytotoxicty against rat NRK cells after 24 hrs by MTT assay; assay type: cell-based; summary of the method: as §1
[4] = Induction of hemolysis in human erythrocytes assessed as mean erythrocyte fragility by measuring level of hemolysis at 50% PBS at 100 ug/mL by spectrophotomtery based erythrocyte osmotic fragility assay; assay type: cell-based
Summary of the method: (§2)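 Heparinised human blood was incubated with compound at 37 °C for 60 min, then transferred to hypotonic PBS (0.1–0.85 %). After 30 min equilibration and centrifugation, supernatant A540 was read. Percent lysis is relative to a 100% haemolysis standard, and fragility curves give MEF50 as the haemolysis level at 50% PBS. DMSO 0.5% served as vehicle control.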

[5] = Induction of hemolysis in human erythrocytes assessed as mean erythrocyte fragility by measuring level of hemolysis at 50% PBS at 50 ug/mL by spectrophotomtery based erythrocyte osmotic fragility assay; assay type: cell-based; summary of the method: as §2

Compound | IC50 [2] [mg/L] | IC50 (MCF7) [mg/L] | IC50 (K562) [mg/L] | IC50 (HeLa) [mg/L] | IC50 (HEK293) [mg/L] | IC50 [1] [mg/L] | IC50 (A498) [mg/L] | IC50 (WRL68) [mg/L] | IC50 [3] [mg/L] | IC50 (NRK) [mg/L] | Activity [4] | Activity [5]
C=C[C@@]1(C)CC(=O)[C@@]23O[C@@H](C)O[C@H]4CCC(C)(C)[C@H]([C@H](O)[C@H](OC(C)=O)[C@@]2(C)O1)[C@]43C | 5.87 (≈ 13.4 µM) | > 100 | > 100 | > 100 | > 100 | > 100 | > 100 | > 100 | > 100 | > 100 |  | 
C=C[C@@]1(C)CC(=O)[C@@]23O[C@@H](c4ccco4)O[C@H]4CCC(C)(C)[C@H]([C@H](O)[C@H](OC(C)=O)[C@@]2(C)O1)[C@]43C | 4.96 (≈ 10.2 µM) | > 100 | > 100 | > 100 | > 100 | > 100 | > 100 | > 100 | > 100 | > 100 |  | 
C=C[C@@]1(C)CC(=O)[C@@]23O[C@@H](/C=C/c4ccccc4)O[C@H]4CCC(C)(C)[C@H]([C@H](O)[C@H](OC(C)=O)[C@@]2(C)O1)[C@]43C | 0.74 (≈ 1.41 µM) | > 100 | > 100 | > 100 | 38.5 (≈ 73.5 µM) | > 100 | > 100 | > 100 | > 100 | > 100 |  | 
C=C[C@@]1(C)CC(=O)[C@@]23O[C@@H](c4ccccc4)O[C@H]4CCC(C)(C)[C@H]([C@H](O)[C@H](O)[C@@]2(C)O1)[C@]43C | > 100 | > 100 | 1.26 (≈ 2.77 µM) | 3.89 (≈ 8.52 µM) | 1.17 (≈ 2.56 µM) | 21.6 (≈ 47.2 µM) | 20.4 (≈ 44.8 µM) | 9.79 (≈ 21.4 µM) | 20.8 (≈ 45.4 µM) | 23.7 (≈ 51.9 µM) | 0.69 | 0.67
C=C[C@@]1(C)CC(=O)[C@@]23O[C@@H](c4ccccc4)O[C@H]4CCC(C)(C)[C@H]([C@H](OC(C)=O)[C@H](O)[C@@]2(C)O1)[C@]43C | 4.14 (≈ 8.3 µM) | 1.15 (≈ 2.31 µM) | 1.26 (≈ 2.53 µM) | 9.22 (≈ 18.5 µM) | 14.3 (≈ 28.7 µM) | 16.6 (≈ 33.3 µM) | 16.7 (≈ 33.5 µM) | 16.6 (≈ 33.3 µM) | 1.28 (≈ 2.57 µM) | 20.1 (≈ 40.4 µM) | 0.57 | 0.53
C=C[C@@]1(C)CC(=O)[C@@]23O[C@@H](C)O[C@H]4CCC(C)(C)[C@H]([C@H](OC(C)=O)[C@H](O)[C@@]2(C)O1)[C@]43C | 6.4 (≈ 14.7 µM) | 39.2 (≈ 89.9 µM) | > 100 | 17.4 (≈ 39.9 µM) | > 100 | > 100 | 41.6 (≈ 95.3 µM) | > 100 | > 100 | > 100 |  | 
COc1cc(/C=C/C(=O)CC(=O)/C=C/c2ccc(O)c(OC)c2)ccc1O [CURCUMIN] |  |  |  |  |  |  |  |  |  |  | 0.53 | 
COc1cc([C@@H]2c3cc4c(cc3[C@H](O)[C@H]3COC(=O)[C@H]23)OCO4)cc(OC)c1OC [PODOFILOX] |  |  | 0.013 (≈ 0.0314 µM) | 3.14 (≈ 7.58 µM) | 0.12 (≈ 0.29 µM) | 1.05 (≈ 2.53 µM) | 0.034 (≈ 0.082 µM) |  | 0.017 (≈ 0.041 µM) |  | 0.69 | 

Continued, in another order:

IC50 [2] [mg/L] | IC50 (MCF7) [mg/L] | IC50 (K562) [mg/L] | IC50 (HeLa) [mg/L] | Compound | IC50 (HEK293) [mg/L] | IC50 [1] [mg/L] | IC50 (A498) [mg/L] | IC50 (WRL68) [mg/L] | IC50 [3] [mg/L] | IC50 (NRK) [mg/L] | Activity [4] | Activity [5]
2.81 (≈ 5.64 µM) | > 100 | > 100 | > 100 | C=C[C@@]1(C)CC(=O)[C@@]23O[C@@H](c4ccccc4)O[C@H]4CCC(C)(C)[C@H]([C@H](O)[C@H](OC(C)=O)[C@@]2(C)O1)[C@]43C | > 100 | > 100 | > 100 | > 100 | > 100 | > 100 |  | 
> 100 | > 100 | > 100 | 46.2 (≈ 79.9 µM) | C=C[C@@]1(C)CC(=O)[C@@]23O[C@@H](c4ccc(Br)cc4)O[C@H]4CCC(C)(C)[C@H]([C@H](O)[C@H](OC(C)=O)[C@@]2(C)O1)[C@]43C | > 100 | > 100 | > 100 | > 100 | > 100 | > 100 |  | 
0.76 (≈ 1.4 µM) | > 100 | > 100 | > 100 | C=C[C@@]1(C)CC(=O)[C@@]23O[C@@H](c4ccc([N+](=O)[O-])cc4)O[C@H]4CCC(C)(C)[C@H]([C@H](O)[C@H](OC(C)=O)[C@@]2(C)O1)[C@]43C | > 100 | > 100 | > 100 | > 100 | > 100 | > 100 |  | 
> 100 | > 100 | > 100 | 42 (≈ 83.2 µM) | C=C[C@@]1(C)CC(=O)[C@@]23O[C@@H](c4cccs4)O[C@H]4CCC(C)(C)[C@H]([C@H](O)[C@H](OC(C)=O)[C@@]2(C)O1)[C@]43C | 40.1 (≈ 79.6 µM) | > 100 | > 100 | > 100 | > 100 | > 100 |  | 
4.23 (≈ 10.7 µM) | 45.7 (≈ 116 µM) | 25.4 (≈ 64.3 µM) | 0.95 (≈ 2.41 µM) | C=C[C@@]1(C)CC(=O)[C@@]23O[C@@H](C)O[C@H]4CCC(C)(C)[C@H]([C@H](O)[C@H](O)[C@@]2(C)O1)[C@]43C | 24.8 (≈ 63 µM) | 34.7 (≈ 87.9 µM) | 40.6 (≈ 103 µM) | 29.7 (≈ 75.4 µM) | 24.5 (≈ 62.1 µM) | 48 (≈ 122 µM) | 0.69 | 0.85
0.45 (≈ 0.697 µM) |  |  |  | C[C@H]1O[C@H](O[C@H]2[C@H](O)[C@@H](O)[C@@H](O[C@H]3[C@H](O)[C@@H](O)C(O)O[C@@H]3CO)O[C@@H]2CO)[C@H](O)[C@@H](O)[C@@H]1N[C@H]1C=C(CO)[C@@H](O)[C@H](O)[C@H]1O (stereo partly specified) [ACARBOSE] |  |  |  |  |  |  |  | 
 |  | 0.018 (≈ 0.0211 µM) |  | CC(=O)O[C@H]1C(=O)[C@@]2(C)[C@H]([C@H](OC(=O)c3ccccc3)[C@]3(O)C[C@H](OC(=O)[C@H](O)[C@@H](NC(=O)c4ccccc4)c4ccccc4)C(C)=C1C3(C)C)[C@]1(OC(C)=O)CO[C@@H]1C[C@@H]2O [PACLITAXEL] | 0.008 (≈ 0.00937 µM) | 7.3 (≈ 8.55 µM) | 7.53 (≈ 8.82 µM) | 0.004 (≈ 0.00468 µM) | 0.026 (≈ 0.0304 µM) |  |  | 
